Experimental findings from ChEMBL document CHEMBL1139032, “Design and modular parallel synthesis of a MCR derived alpha-helix mimetic protein-protein interaction inhibitor scaffold” (Bioorg Med Chem Lett, 2006) are described below.

Activity calls are given as the source filed them. The calls are words filed in the database; no cut-off is given here.

The target in test [1] is Bcl-2-like protein 1 (Homo sapiens) (UniProt Q07817). As to the kind of experiment: Inhibition of BclXL by FP assay. The procedure, abridged: (§1)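 Run in 20 mM potassium phosphate pH 7.4 with 1 mM EDTA, 50 mM NaCl and 0.05% Pluronic F-68, at 10% final DMSO. Polarization read at ex 485/em 535 nm after 2 h at room temperature.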
For another test, the system named is HL-60. As to the kind of experiment: Antiproliferative activity against HL60 cells by WST-1 assay. The following applies: Homo sapiens. (In general: Tetrazolium dyes change colour on reduction, which living cells bring about.)
For test [2], the target named is Apoptosis regulator Bcl-2 (Homo sapiens) (UniProt P10415). As to the kind of experiment: Inhibition of Bcl2 by FP assay. The gist of the method: as §1
Another test concerns the target T1, Bcl-2-like protein 2 (Homo sapiens, UniProt Q92843).
T1 sequence (Q92843 whole entry): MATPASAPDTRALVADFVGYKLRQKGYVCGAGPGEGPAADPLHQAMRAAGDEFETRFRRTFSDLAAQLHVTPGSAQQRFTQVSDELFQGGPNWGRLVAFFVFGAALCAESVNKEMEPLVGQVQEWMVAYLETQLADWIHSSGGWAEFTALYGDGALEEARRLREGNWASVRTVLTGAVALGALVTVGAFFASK
The experiment in a line: Inhibition of Bclw by FP assay. The procedure, abridged: as §1

Apoptosis regulator Bcl-2 (Homo sapiens), sequence (P10415 whole entry): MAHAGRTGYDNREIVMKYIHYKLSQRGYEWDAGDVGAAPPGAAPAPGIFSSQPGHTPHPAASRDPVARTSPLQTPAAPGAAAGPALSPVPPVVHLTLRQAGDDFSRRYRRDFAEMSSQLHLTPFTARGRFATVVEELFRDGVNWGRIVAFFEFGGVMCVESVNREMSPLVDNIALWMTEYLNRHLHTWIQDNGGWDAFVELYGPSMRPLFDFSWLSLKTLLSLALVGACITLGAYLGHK
Bcl-2-like protein 1 (Homo sapiens), sequence (Q07817 whole entry): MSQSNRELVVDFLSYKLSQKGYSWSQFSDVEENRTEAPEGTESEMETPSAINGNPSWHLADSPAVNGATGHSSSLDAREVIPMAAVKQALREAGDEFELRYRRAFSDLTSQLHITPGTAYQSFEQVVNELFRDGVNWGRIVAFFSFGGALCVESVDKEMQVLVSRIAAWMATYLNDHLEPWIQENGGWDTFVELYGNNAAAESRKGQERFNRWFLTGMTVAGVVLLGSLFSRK

The GI50 is the concentration that inhibits growth by half. A low value points to more potent growth inhibition. As usually defined, the IC50 is the concentration that inhibits the measured activity by half. Higher therefore signals weaker potency. Turning to `CCCCc1c(-c2ccccc2Oc2ccccc2)ncn1CCc1ccccc1OC`, the result in test [1] and in test [2] was inactive. This compound also yielded a GI50 in the test with HL-60 of 9.43 µM. Also, inhibition against Bcl-2-like protein 2 was half-maximal at 8.09 µM (IC50).

In the case of `CCCc1c(-c2ccccc2Oc2ccccc2)ncn1Cc1ccccc1OC`, the outcome in test [1] and in test [2] was inactive. Besides, in the test on HL-60, growth was halved (GI50) at 12.5 µM. On Bcl-2-like protein 2, this compound had an IC50 of 14 µM.

Turning to `CCCCc1c(-c2ccccc2OC)ncn1Cc1cccc(-c2ccccc2)c1`, the result in test [1] and in test [2] was inactive. The compound also came in with a GI50 in the test with HL-60 of 13 µM. Half-maximal inhibition against Bcl-2-like protein 2 (IC50) was put at 26.9 µM.
